The target of data set [1] is T1, Lysosomal acid glucosylceramidase (Homo sapiens, UniProt P04062).
T1 sequence (P04062 whole entry): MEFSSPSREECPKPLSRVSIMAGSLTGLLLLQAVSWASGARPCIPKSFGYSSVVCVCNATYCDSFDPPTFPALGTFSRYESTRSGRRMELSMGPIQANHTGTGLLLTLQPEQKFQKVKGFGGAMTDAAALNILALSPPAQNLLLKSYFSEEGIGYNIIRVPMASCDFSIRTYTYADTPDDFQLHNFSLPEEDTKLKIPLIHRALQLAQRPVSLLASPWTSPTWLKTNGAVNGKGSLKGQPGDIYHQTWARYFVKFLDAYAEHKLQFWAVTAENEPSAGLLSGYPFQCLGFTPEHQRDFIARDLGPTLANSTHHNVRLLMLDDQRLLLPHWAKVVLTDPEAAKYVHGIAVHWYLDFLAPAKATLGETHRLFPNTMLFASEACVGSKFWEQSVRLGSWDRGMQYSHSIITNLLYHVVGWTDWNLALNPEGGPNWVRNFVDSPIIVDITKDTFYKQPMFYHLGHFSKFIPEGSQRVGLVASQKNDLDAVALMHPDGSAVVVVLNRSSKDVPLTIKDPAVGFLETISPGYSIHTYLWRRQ
Put plainly: Competitive inhibition of wild type human glucocerebrosidase using 4-methylumbelliferyl beta-D-glucopyranoside as substrate after 15 mins by Dixon and Line-Weaver Burk plot analysis […].

In data set [2] the test system is T2, Lysosomal acid glucosylceramidase (Homo sapiens), P04062 [N409S].
T2 sequence (whole entry): T1 sequence (P04062 whole entry) with N409S
Put plainly: Activation of intracellular glucocerebrosidase p.N370S mutant in gaucher patient fibroblast using 4-methylumbelliferyl beta-D-glucopyranoside as substrate relative to control.

Data set [3] deals with T3, Lysosomal acid glucosylceramidase (Homo sapiens) (UniProt P04062).
T3 sequence (whole entry): T1 sequence (P04062 whole entry)
Put plainly: Thermal denaturation of human glucocerebrosidase by differential scanning fluorimetry assessed as change in melting temperature at 100 uM and pH 7. (DSF heats the sample and reads unfolding from a dye or from intrinsic fluorescence.)

In data set [4] the test system is T2, Lysosomal acid glucosylceramidase (Homo sapiens), P04062 [N409S]. The experiment in a line: Activation of intracellular glucocerebrosidase p.N370S mutant in gaucher patient fibroblast using 4-methylumbelliferyl beta-D-glucopyranoside as substrate assessed as concentration at which 50% of maximum increase in activity.
Data set [5] has as its target Lysosomal alpha-glucosidase (Homo sapiens) (UniProt P10253). The experiment in a line: Inhibition of human lysosomal alpha-glucosidase using 4-methylumbelliferyl alpha-D-glucopyranoside as substrate at 200 uM by fluorimetric analysis. A digest of the protocol:
(§1)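 Enzyme source was a lysosomal-enzyme-enriched ConA-bound human placental fraction, run in 100 mM citrate–phosphate pH 4.5 with 0.025% human serum albumin at 37 °C. Compound was tested at 200 μM in triplicate. An equal volume of 4-MU substrate was added: α-Glc 3.0 mM (α-glucosidase), α-Gal 1.0 mM (α-galactosidase), β-Gal 0.5 mM (β-galactosidase). Reactions were stopped with 4-fold excess 100 mM aminomethylpropanol and fluorescence read at 365/460 nm.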

Data set [6] is filed under the species Homo sapiens. Put plainly: Activation of intracellular glucocerebrosidase p.L444P mutant in gaucher patient fibroblast using 4-methylumbelliferyl beta-D-glucopyranoside as substrate assessed as concentration at which 50% of maximum increase in activity.
For data set [7], the species on record is Homo sapiens. The experiment in a line: Activation of intracellular glucocerebrosidase p.L444P mutant in gaucher patient fibroblast using 4-methylumbelliferyl beta-D-glucopyranoside as substrate relative to control.
The target in data set [8] is T4, Beta-galactosidase (Homo sapiens) (UniProt P16278).
T4 sequence (whole entry): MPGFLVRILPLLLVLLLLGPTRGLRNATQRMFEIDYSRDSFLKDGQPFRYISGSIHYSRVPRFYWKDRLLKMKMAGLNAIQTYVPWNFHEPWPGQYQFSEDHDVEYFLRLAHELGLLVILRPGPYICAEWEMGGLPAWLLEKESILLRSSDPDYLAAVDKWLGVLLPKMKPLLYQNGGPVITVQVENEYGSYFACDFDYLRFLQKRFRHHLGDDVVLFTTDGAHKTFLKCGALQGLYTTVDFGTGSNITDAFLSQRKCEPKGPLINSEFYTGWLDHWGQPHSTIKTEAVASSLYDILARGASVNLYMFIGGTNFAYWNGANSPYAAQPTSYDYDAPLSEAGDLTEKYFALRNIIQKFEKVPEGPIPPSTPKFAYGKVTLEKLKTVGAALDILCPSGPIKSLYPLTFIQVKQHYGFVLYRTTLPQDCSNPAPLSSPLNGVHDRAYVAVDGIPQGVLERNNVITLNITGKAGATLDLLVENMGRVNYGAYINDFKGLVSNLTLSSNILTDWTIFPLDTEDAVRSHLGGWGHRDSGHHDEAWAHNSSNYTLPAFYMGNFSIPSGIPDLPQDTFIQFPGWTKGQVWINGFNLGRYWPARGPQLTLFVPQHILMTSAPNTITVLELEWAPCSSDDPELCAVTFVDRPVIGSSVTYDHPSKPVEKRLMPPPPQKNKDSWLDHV
The experiment in a line: Inhibition of human lysosomal beta-galactosidase using 4-methylumbelliferyl beta-Dgalactopyranoside as substrate at 200 uM by fluorimetric analysis. Summed up:
as §1

Data set [9] is filed under the species Homo sapiens. The experiment in a line: Inhibition of human lysosomal alpha-galactosidase using 4-methylumbelliferyl alpha-D-galactopyranoside as substrate at 200 uM by fluorimetric analysis. A digest of the protocol: as §1
Data set [10] concerns the target T5, Cytosolic beta-glucosidase (Homo sapiens, UniProt Q9H227).
T5 sequence (Q9H227 whole entry): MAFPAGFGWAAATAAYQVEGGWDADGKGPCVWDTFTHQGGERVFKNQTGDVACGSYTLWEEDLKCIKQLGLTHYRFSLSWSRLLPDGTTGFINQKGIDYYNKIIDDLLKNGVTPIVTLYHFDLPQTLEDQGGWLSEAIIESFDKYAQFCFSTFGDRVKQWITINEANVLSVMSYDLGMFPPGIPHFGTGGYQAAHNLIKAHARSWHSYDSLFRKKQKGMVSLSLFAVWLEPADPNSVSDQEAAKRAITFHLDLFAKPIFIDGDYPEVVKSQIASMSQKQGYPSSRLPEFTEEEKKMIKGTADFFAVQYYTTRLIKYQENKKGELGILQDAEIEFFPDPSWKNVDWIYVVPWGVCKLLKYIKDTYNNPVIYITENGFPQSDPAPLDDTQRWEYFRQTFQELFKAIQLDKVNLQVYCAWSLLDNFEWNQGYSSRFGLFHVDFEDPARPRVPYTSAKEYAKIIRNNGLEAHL
The experiment in a line: Inhibition of human cytosolic beta-glucosidase using 4-methylumbelliferyl beta-D-glucopyranoside as substrate after 15 mins by fluorimetric analysis. A digest of the protocol: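 Purified human cytosolic neutral β-glucosidase was preincubated 15 min at room temperature with a 3-fold compound dilution series. An equal volume of 10 mM 4-MU β-D-glucoside in 100 mM citrate–phosphate pH 7.0 was added, then incubated 30 min at 37 °C. The reaction was stopped with 4-fold excess 100 mM 2-amino-2-methylpropanol and read at ex 365/em 460 nm. IC50 came from nonlinear fitting.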

Data set [11] is filed under the species Homo sapiens. Put plainly: Activation of beta-N-acetyl hexosaminidase in gaucher patient fibroblast using 4-methylumbelliferyl N-acetyl-beta-D-glucosaminide as substrate. Summed up:
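Patient fibroblasts (GD, homozygous mutant GBA) grown in α-MEM with 10% FCS at 37 °C, CO2, with compound for 5 days. Lysates prepared in pH 5.5 citrate–phosphate with Triton X-100 and taurocholate. Lysosomal β-N-acetyl hexosaminidase activity read with fluorogenic 4-MU N-acetyl-β-D-glucosaminide at each compound concentration.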

The nature of data set [12]: Cytotoxicity against gaucher patient fibroblast assessed as decrease in cell viability at 10 uM after 5 days by alamar blue assay. As to conditions: human, 120 h. The data set is classed as cell-based. Summed up: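 Viability of GD patient fibroblasts grown with compound at 10, 33 and 100 μM was read by a resazurin-based spectrophotometric assay.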
In general terms: Resazurin is reduced to fluorescent resorufin, in cell work by metabolically active cells.

The target of data set [13] is T1, Lysosomal acid glucosylceramidase. The experiment in a line: Competitive inhibition of wild type human glucocerebrosidase using 2,4-dinitrophenyl beta-D-glucopyranoside as substrate after 3 mins by Dixon and Line-Weaver Burk plot analysis at pH 5. Summed up: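 Continuous UV assay with 4.0 nM GBA and 2,4-dinitrophenyl β-D-glucoside, started by adding enzyme. A400 was followed, linear over 3 min. Three substrate levels were run at about seven inhibitor levels (0.2–5 Ki), with nonlinear fit to a competitive model checked by Dixon and Lineweaver–Burk plots.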

Molecules are shown by their SMILES. Positions count from the first letter of the chain named. The source made the active and inactive calls. The rule behind the calls is not given here.

Broadly, the Ki is a dissociation constant, usually derived from enzyme kinetics or from competition with a known ligand. High values mean weaker binding, low ones tighter binding. Usually IC50 stands for the midpoint of a concentration-inhibition curve. Lower therefore signals higher potency.

On to `CC(C)CCSCC[C@H]1NC[C@@H](O)[C@H](O)[C@H]1O`, for which the Ki in [1] worked out at 4.4 nM. Moreover, the fold change (FC) came to 2 in [2] and 1.2 in data set [7]. The deltaTm in data set [3] is 14 K. Further, the Activity in [4] stood at 1.2 nM; in data set [6] it was 0.3 nM. The inhibition entry in data set [5], in data set [8] and in [9] was “inactive” each time.
With `O[C@@H]1[C@@H](O)[C@@H](CCSCCc2ccccc2)NC[C@H]1O`, the inhibition constant Ki in [1] was found to be 3 nM. For the same compound, the fold change (FC) in [2] was 2.2; in data set [7] it was 1.1. The deltaTm in [3] was 14 K. Further, the figures for the Activity in [4] and in data set [6] were 2.8 nM and 2.1 nM, respectively. For the same compound, the inhibition entry in data set [5], in data set [8] and in data set [9] was “inactive” each time.
In [1], `O[C@@H]1[C@@H](O)[C@@H](CCSCc2ccccc2)NC[C@H]1O` showed a Ki of 19 nM. The fold change (FC) in data set [2] worked out at 2.1; in data set [7], 1.1. In [3], the deltaTm came to 13 K. The Activity worked out at 1.6 nM in data set [4] and 2.6 nM in data set [6]. Moreover, the inhibition result in [5], in [8] and in data set [9] was “inactive” each time.
In data set [1], `O[C@@H]1[C@@H](O)[C@@H](CCSC2CCCCC2)NC[C@H]1O` showed an inhibition constant (Ki) of 4 nM. Also, the fold change (FC) stood at 2.2 in data set [2] and 1.3 in data set [7]. Besides, the deltaTm in data set [3] is 13 K. Besides, the Activity in [4] is 1.3 nM; in [6], 0.6 nM. Besides, the inhibition result in data set [5], in data set [8] and in data set [9] was “inactive” each time.
Consider `CCCCCCCCSCC[C@H]1NC[C@@H](O)[C@H](O)[C@H]1O.Cl`, for which the affinity in [1] corresponds to a Ki of 0.4 nM. For the same compound, the values for the fold change (FC) in [2] and in data set [7] were 1.6 and 1.2, respectively. Besides, the IC50 in data set [10] is 2000 nM. In addition, the inhibition result in data set [11] is “Active”. Besides, in data set [3], the deltaTm worked out at 20 K. Besides, the values for the Activity in [4], in data set [6] and in [12] were 1 nM, 0.6 nM and “Toxic”, respectively. Besides, the inhibition entry in data set [5], in [8] and in [9] was “inactive” each time.
`CCCCSCC[C@H]1NC[C@@H](O)[C@H](O)[C@H]1O` displayed a Ki in data set [1] of 18 nM. The fold change (FC) came out at 2.4 in [2] and 1.3 in data set [7]. For the same compound, the deltaTm in data set [3] was 11 K. In addition, the Activity in data set [4] turned out to be 18 nM; in [6] it was 12 nM. Besides, the inhibition entry in data set [5], in [8] and in data set [9] was “inactive” in each case.
In turn, `O[C@@H]1[C@@H](O)[C@@H](CCSC2CCCC2)NC[C@H]1O` registered a Ki in [1] of 6 nM. The fold change (FC) in [2] was 2.2; in [7], 1.4. Further, the deltaTm in data set [3] was determined as 11 K. In addition, the Activity in data set [4] came out at 5.3 nM; in data set [6], 1.2 nM. The inhibition entry in data set [5], in data set [8] and in data set [9] was “inactive” in each case.
Consider `C=C[C@H]1NC[C@@H](O)[C@H](O)[C@H]1O`, for which the values for the fold change (FC) in data set [2] and in data set [7] were 1.4 and 1.3, respectively. This compound also had a Ki in [13] of 2700 nM. Besides, in data set [3], the deltaTm is 3.4 K. The Activity was determined as 1800 nM in [4] and 1700 nM in data set [6]. In addition, the inhibition result in [5], in data set [8] and in data set [9] was “inactive” in each case.
In turn, `O=C(NCCSCC[C@H]1NC[C@@H](O)[C@H](O)[C@H]1O)Nc1ccccc1` had a Ki in data set [1] of 12 nM. Moreover, the values for the fold change (FC) in [2] and in data set [7] were 2.3 and 1.1, respectively. The deltaTm in [3] worked out at 11 K. In addition, the Activity in [4] was found to be 90 nM; in data set [6], 64 nM. Moreover, the inhibition entry in [5], in data set [8] and in data set [9] was “inactive” throughout.

The record behind these values is ChEMBL document CHEMBL2029267, “Rapid assembly of a library of lipophilic iminosugars via the thiol-ene reaction yields promising pharmacological chaperones for the treatment of Gaucher disease” (J Med Chem, 2012).
